Laboratory results as given in ChEMBL document CHEMBL1147025, “Synthesis of fluorescently tagged isoprenoid bisphosphonates that inhibit protein geranylgeranylation” (Bioorg Med Chem, 2007).
pIC50: −log10 of the molar value. Calls of active or inactive are those of the source. The calls are words filed in the database; no cut-off is given here.

Assays:
Settings in all cases: Homo sapiens
K562 [1] = experiment: Inhibition of Ras farnesylation in K562 cells by Western blot analysis after 24 hrs; assay type: functional, cell-based
Method in brief: (§1)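 K562 cells (5 × 10^6 per 5 mL; RPMI-1640, 10% heat-inactivated FBS, 37 °C, 5% CO2) treated 24 h with bisphosphonates diluted in water. Untreated cells served as negative control and 10 µM lovastatin as positive prenylation control. Western blotting used pan-Ras antibody (farnesylation), Rab6 antibody (GGPTase II), and an antibody recognising only unmodified Rap1a (GGPTase I).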

K562 [2] = experiment: Inhibition of DNA synthesis in K562 cells assessed as [3H]thymidine incorporation after 24 hrs; assay type: functional, cell-based
Method in brief: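 K562 cells grown at 37 °C, 5% CO2 in RPMI-1640 with 10% heat-inactivated FBS. Cells at 2 × 10^5 per 200 µL exposed to bisphosphonates (diluted in water) for 24 h, pulsed with [3H]thymidine (0.04 µCi/well) for the last 2 h. Incorporation into DNA measured by liquid scintillation counting; IC50 for 24 h exposure.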

K562 [3] = experiment: Inhibition of GGPTase2 in K562 cells assessed as Rab6 geranylgeranylation after 24 hrs; assay type: cell-based; method in brief: as §1
K562 [4] = experiment: Inhibition of GGPTase1 in K562 cells assessed as Rap1a geranylgeranylation after 24 hrs; assay type: cell-based; method in brief: as §1

## CC(C)=CCC/C(C)=C/CC(C/C=C(\C)CNc1ccccc1C(=O)O)(P(=O)(O)O)P(=O)(O)O
K562 [1]
  Activity: inactive
K562 [2]
  pIC50: < 4.00
K562 [3]
  Activity: Active
K562 [4]
  Activity: Active

## C/C(=C\CC(P(=O)(O)O)P(=O)(O)O)CC/C=C(\C)CNc1ccccc1C(=O)O
K562 [1]
  Activity: inactive
K562 [2]
  pIC50: < 4.00
K562 [3]
  Activity: inactive
K562 [4]
  Activity: inactive

## CC(C)=CCC/C(C)=C/CC(C/C=C(\C)CC/C=C(\C)CNc1ccccc1C(=O)O)(P(=O)(O)O)P(=O)(O)O
K562 [1]
  Activity: inactive
K562 [2]
  pIC50: < 4.00
K562 [3]
  Activity: Active
K562 [4]
  Activity: Active
